Measured values published in ChEMBL document CHEMBL1255303, “In vitro and in vivo antifungal activities of T-2307, a novel arylamidine” (2008).
≈ marks a conversion by molar mass, not a printed value. Calls of active or inactive are those of the source. The calls are words filed in the database; no cut-off is given here.

Tests used:
Aspergillus fumigatus [1] = assay: Antifungal activity against Aspergillus fumigatus IFM 49895 after 48 hrs by broth microdilution method; type: functional; conditions: IFM 49895, 48 h
Outline: (§1)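 CLSI M27-A2 (yeasts) / M38-A (moulds) broth microdilution in RPMI 1640 buffered to pH 7.0 with 0.165 M MOPS. Malassezia furfur got the same medium supplemented with glucose, bile salts, glycerol, glycerol monostearate and Tween 20. Final inoculum 0.65 × 10^3–2.5 × 10^3 CFU/ml for yeasts and 0.87 × 10^4–3.8 × 10^4 CFU/ml for filamentous fungi. Incubation at 35°C except M. racemosus and F. solani, which were held at 30°C.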

Aspergillus nidulans = assay: Antifungal activity against Aspergillus nidulans NBRC 33017 after 48 hrs by broth microdilution method; type: functional; conditions: NBRC 33017, 48 h; outline: as §1
Candida albicans [2] = assay: Antifungal activity against Candida albicans clinical isolates after 48 hrs by broth microdilution method; type: functional
Outline: (§2)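 Clinical isolates from Japanese hospitals or culture collections were tested by broth microdilution in RPMI 1640-MOPS. Inoculum was 0.57 × 10^3–2.5 × 10^3 CFU/ml for yeasts and 0.4 × 10^4–3.3 × 10^4 CFU/ml for filamentous fungi. Incubation was at 35°C for about 48 h, or 72 h where footnoted. Results were summarised as MIC range, MIC50 and MIC90.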

Nakaseomyces glabratus [3] = assay: Antifungal activity against Candida glabrata ATCC 90030 after 48 hrs by broth microdilution method; type: functional; conditions: ATCC 90030, 48 h; outline: as §1
Aspergillus flavus = assay: Antifungal activity against Aspergillus flavus NBRC 6343 after 48 hrs by broth microdilution method; type: functional; conditions: NBRC 6343, 48 h; outline: as §1
Candida albicans [4] = assay: Antifungal activity against Candida albicans ATCC 10261 after 48 hrs by broth microdilution method; type: functional; conditions: ATCC 10261, 48 h; outline: as §1
Aspergillus terreus = assay: Antifungal activity against Aspergillus terreus NBRC 33026 after 48 hrs by broth microdilution method; type: functional; conditions: NBRC 33026, 48 h; outline: as §1
Nakaseomyces glabratus [5] = assay: Antifungal activity against Candida glabrata clinical isolates after 48 hrs by broth microdilution method; type: functional; outline: as §2
[6] = system: Meyerozyma guilliermondii; assay: Antifungal activity against Candida guilliermondii clinical isolates after 48 hrs by broth microdilution method; type: functional; outline: as §2
Candida albicans [7] = assay: Antifungal activity against Candida albicans ATCC MYA-573 after 47 hrs by broth microdilution method; type: functional; conditions: ATCC MYA-573, 47 h
Outline: (§3)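 Fluconazole-resistant or susceptible-dose-dependent ATCC C. albicans strains were tested by CLSI M27-A2 broth microdilution in RPMI 1640–0.165 M MOPS, pH 7.0, with a final inoculum of 1.1–1.5 × 10^3 CFU/ml at 35°C for about 47 h. MIC was the lowest concentration with a prominent (~50%) turbidity decrease relative to growth control; amphotericin B was read at complete inhibition.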

Candida albicans [8] = assay: Antifungal activity against Candida albicans ATCC MYA-2732 after 47 hrs by broth microdilution method; type: functional; conditions: ATCC MYA-2732, 47 h
Outline: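 Fluconazole-resistant or susceptible-dose-dependent C. albicans ATCC strains were tested by broth microdilution in RPMI 1640-MOPS. Inoculum was 1.1 × 10^3–1.5 × 10^3 CFU/ml, with incubation at 35°C for about 47 h. Yeast MIC was read as about 50% turbidity decrease relative to growth control, except amphotericin B, read at complete inhibition.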

Candida parapsilosis = assay: Antifungal activity against Candida parapsilosis NBRC 10219 after 48 hrs by broth microdilution method; type: functional; conditions: Lodderomyces parapsilosis, NBRC 10219, 48 h
Outline: (§4)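 CLSI M27-A2 (yeasts) or M38-A (A. fumigatus) broth microdilution in RPMI 1640 buffered to pH 7.0 with 0.165 M MOPS. Final inocula were 0.65–2.5 × 10^3 CFU/ml for yeasts and 0.87–3.8 × 10^4 CFU/ml for filamentous fungi. Incubation was at 35°C for about 48 h (72 h for C. neoformans). MIC was the lowest concentration giving a prominent (~50%) turbidity drop versus growth control; amphotericin B required complete inhibition.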

Aspergillus fumigatus [9] = assay: Antifungal activity against Aspergillus fumigatus TIMM 0063 after 48 hrs by broth microdilution method; type: functional; conditions: TIMM 0063, 48 h; outline: as §1
Candida albicans [10] = assay: Antifungal activity against Candida albicans TIMM 1623 infected ICR mouse after 6 days; type: functional; conditions: TIMM 1623, 144 h
Outline: (§5)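 Male ICR mice, 4 weeks old and SPF, were made neutropenic with intraperitoneal cyclophosphamide. The schedule was 200 mg/kg on day −3 (day −4 for Cryptococcus) plus 100 mg/kg on day +1. Infection was by tail-vein injection of 0.2 ml suspension: C. albicans 3.0 × 10^4, C. neoformans 9.1 × 10^4, A. fumigatus conidia 8.4 × 10^4 CFU/mouse. Drugs were given subcutaneously once daily for 7 days from 2 h post-infection; controls received saline. Groups had 8–10 mice.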

Aspergillus niger = assay: Antifungal activity against Aspergillus niger NBRC 33023 after 48 hrs by broth microdilution method; type: functional; conditions: NBRC 33023, 48 h; outline: as §1
Malassezia furfur = assay: Antifungal activity against Malassezia furfur NBRC 0656 after 48 hrs by broth microdilution method; type: functional; conditions: NBRC 0656, 48 h; outline: as §1
Aspergillus fumigatus [11] = assay: Antifungal activity against Aspergillus fumigatus IFM 46895 infected ICR mouse assessed as delay in mortality of mouse at 1 mg/kg after 6 days; type: functional, organism-based; design: dose 1 mg/kg; outline: as §5
Candida albicans [12] = assay: Antifungal activity against Candida albicans ATCC MYA-1003 after 47 hrs by broth microdilution method; type: functional; conditions: ATCC MYA-1003, 47 h; outline: as §3
Aspergillus fumigatus [13] = assay: Antifungal activity against Aspergillus fumigatus ATCC 16424 after 48 hrs by broth microdilution method; type: functional; conditions: ATCC 16424, 48 h; outline: as §4
Mucor racemosus = assay: Antifungal activity against Mucor racemosus NBRC5403 after 24 hrs by broth microdilution method; type: functional; conditions: NBRC5403, 24 h
Candida tropicalis = assay: Antifungal activity against Candida tropicalis IFO 1400 after 48 hrs by broth microdilution method; type: functional; conditions: IFO 1400, 48 h; outline: as §1
Cryptococcus neoformans = assay: Antifungal activity against Cryptococcus neoformans ATCC 90113 after 72 hrs by broth microdilution method; type: functional; conditions: ATCC 90113, 72 h; outline: as §1
Candida albicans [14] = assay: Antifungal activity against Candida albicans ATCC 24433 after 48 hrs by broth microdilution method; type: functional; conditions: ATCC 24433, 48 h; outline: as §4
Candida albicans [15] = assay: Antifungal activity against Candida albicans TIMM 1623 after 48 hrs by broth microdilution method; type: functional; conditions: TIMM 1623, 48 h; outline: as §1

- MIC (Aspergillus fumigatus [1]): 0.5 µg/mL (≈ 1.14 µM)
- MIC (Aspergillus nidulans): 0.0156 µg/mL (≈ 0.0356 µM)
- MIC50 (Candida albicans [2]): 0.0005 µg/mL (≈ 0.00114 µM)
- MIC90 (Candida albicans [2]): 0.002 µg/mL (≈ 0.00457 µM)
- MIC (Nakaseomyces glabratus [3]): 0.0039 µg/mL (≈ 0.00891 µM)
- MIC (Aspergillus flavus): 0.5 µg/mL (≈ 1.14 µM)
- MIC (Candida albicans [4]): 0.001 µg/mL (≈ 0.00229 µM)
- MIC (Aspergillus terreus): 0.125 µg/mL (≈ 0.286 µM)
- MIC (Nakaseomyces glabratus [5]): 0.0039 µg/mL (≈ 0.00891 µM)
- MIC50 (Nakaseomyces glabratus [5]): 0.0039 µg/mL (≈ 0.00891 µM)
- MIC90 (Nakaseomyces glabratus [5]): 0.0078 µg/mL (≈ 0.0178 µM)
- MIC50 [6]: 0.002 µg/mL (≈ 0.00457 µM)
- MIC90 [6]: 0.0039 µg/mL (≈ 0.00891 µM)
- MIC (Candida albicans [7]): 0.001 µg/mL (≈ 0.00229 µM)
- MIC (Candida albicans [8]): 0.001 µg/mL (≈ 0.00229 µM)
- MIC (Candida parapsilosis): 0.001 µg/mL (≈ 0.00229 µM)
- MIC (Aspergillus fumigatus [9]): 1 µg/mL (≈ 2.29 µM)
- MIC (Aspergillus niger): 0.0625 µg/mL (≈ 0.143 µM)
- MIC (Malassezia furfur): 0.0313 µg/mL (≈ 0.0715 µM)
- MIC (Candida albicans [12]): 0.001 µg/mL (≈ 0.00229 µM)
- MIC (Aspergillus fumigatus [13]): 0.125 µg/mL (≈ 0.286 µM)
- MIC (Mucor racemosus): 2 µg/mL (≈ 4.57 µM)
- MIC (Candida tropicalis): 0.0005 µg/mL (≈ 0.00114 µM)
- MIC (Cryptococcus neoformans): 0.0078 µg/mL (≈ 0.0178 µM)
- MIC (Candida albicans [14]): 0.001 µg/mL (≈ 0.00229 µM)
- MIC (Candida albicans [15]): 0.001 µg/mL (≈ 0.00229 µM)
Compound: N=C(N)c1ccc(OCCCC2CCN(CCCOc3ccc(C(=N)N)cc3)CC2)cc1
- MFC (Aspergillus fumigatus [1]): > 64 µg/mL
- MFC (Aspergillus nidulans): 0.0313 µg/mL (≈ 0.0715 µM)
- MFC (Nakaseomyces glabratus [3]): > 64 µg/mL
- MFC (Aspergillus flavus): 8 µg/mL (≈ 18.3 µM)
- MFC (Candida albicans [4]): > 64 µg/mL
- MFC (Aspergillus terreus): 4 µg/mL (≈ 9.14 µM)
- MFC (Candida parapsilosis): > 64 µg/mL
- MFC (Aspergillus fumigatus [9]): > 64 µg/mL
- ED50 (Candida albicans [10]): 7.55 µg/kg
- MFC (Aspergillus niger): 0.0625 µg/mL (≈ 0.143 µM)
- MFC (Malassezia furfur): 2 µg/mL (≈ 4.57 µM)
- Activity (Aspergillus fumigatus [11]): Active
- MFC (Aspergillus fumigatus [13]): > 64 µg/mL
- MFC (Mucor racemosus): > 64 µg/mL
- MFC (Candida tropicalis): 4 µg/mL (≈ 9.14 µM)
- MFC (Cryptococcus neoformans): 0.0625 µg/mL (≈ 0.143 µM)
- MFC (Candida albicans [14]): > 64 µg/mL
- MFC (Candida albicans [15]): > 64 µg/mL
